The source of these data is ChEMBL document CHEMBL4513216, “Probing the Open Global Health Chemical Diversity Library for Multistage-Active Starting Points for Next-Generation Antimalarials” (ACS Infect Dis, 2020).

The structures appear in SMILES notation.

This data set is described as follows: Toxicity liver stage against HepG2, at 10uM. It is filed as cell-based. The arrangement: test concentration 10 uM, cell line HepG2-A16-CD81EGFP. The note with it: human, HepG2-A16-CD81EGFP cells; read-out: INHIBITION
The procedure, abridged:
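Uninfected HepG2-A16-CD81EGFP cells, 3 × 10^3 per well, 1536-well, plated on prespotted compound at 10 μM final, parasite-free screening media added to match infected plates; puromycin 10 μM positive, DMSO 0.5% negative; run in parallel with 48 h PbLuc assay at 37 °C, 5% CO2; viability by CellTiter-Glo luminescence, normalized to controls.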
For the compound `O=c1cc2c(nn1CN1CCN(c3ccccc3)CC1)CCC2`, the cytotoxicity at 10 µM worked out at 7.13%. Turning to `CC(C)CC1SCC(=O)Nc2c1cnn2C(C)C` (stereo unspecified), the cytotoxicity at 10 µM worked out at 1.11%. The figure for `O=C(CSC1=NS(=O)(=O)c2cc(F)ccc2N1)Nc1cccc(Cl)c1` is 3.92%.

With `Cc1cc(S(=O)(=O)N2CCC(S(C)(=O)=O)CC2)ccc1F`, the cytotoxicity at 10 µM was 6.25%. The figure for `Cc1cc2nc(SCC(=O)N3CCCC3)n(-c3ccccc3)c(=O)c2[nH]1` is -6.34%. The figure for `O=C1N(Cc2cccnc2)CCC12CCCNC2` (stereo unspecified) is 3.52%; for `O=C(c1cnccn1)N1CCCC(C2=Nc3ccccc3S(=O)(=O)N2)C1` (stereo unspecified) it is -0.055%; for `Cc1cc2ncc(CN(C)C)c(C3CCN(C)CC3)n2n1` it is -1.19%.

Regarding `O=C1CO[C@H]2CCN(C(=O)c3ccc4c(c3)CCCC4)CC[C@@H]2N1`, the cytotoxicity at 10 µM was found to be 0.905%.

On to `CCN(Cc1ccccc1O)CC1(C)Cc2c(N)nc(N)nc2O1` (stereo unspecified), for which the cytotoxicity at 10 µM amounted to 2.15%. The result for `CN1CCN(C2CCN(CC(O)c3ccccc3)CC2)C1=O` (stereo unspecified) reads 1.76%; that for `CCCOc1cc(CNC(=O)Nc2cccc(C(C)=O)c2)ccn1`, -1%; that for `Cn1ccc(C(=O)Nc2nc(-c3ccc(Cl)cc3)n[nH]2)cc1=O`, -12.3%. On to `CC(=O)N1CCCC(C(=O)N2CCC(=Cc3cccc(F)c3)CC2)C1` (stereo unspecified), for which the cytotoxicity at 10 µM turned out to be 12%. In the case of `CCN1CCN(C2CCN(C(C(N)=O)c3ccc(F)cc3)CC2)C1=O` (stereo unspecified), the cytotoxicity at 10 µM is -20%.

On to `CCOc1ccccc1C(=O)N1CCn2c(nnc2C(F)(F)F)C1`, for which the cytotoxicity at 10 µM is -2.99%.

On to `CC(=O)N1CCCN(S(=O)(=O)c2cc3ccccc3o2)CC1`, for which the cytotoxicity at 10 µM worked out at 18.8%. With `COc1ccc(NC(=O)N(C)Cc2ccc(Br)o2)cn1`, the cytotoxicity at 10 µM was determined as 12%. Regarding `CCN(CC1CCOC1)C(=O)CSCC(=O)Nc1ccc(C)cc1` (stereo unspecified), the cytotoxicity at 10 µM is -7.04%. The result for `O=C(NCC(O)c1ccc(Cl)c(F)c1)NC1CC=CC1` (stereo unspecified) reads -2.41%. Take `CN(Cc1cccc(C#N)c1)Cn1nc(C(C)(C)C)ccc1=O`: the cytotoxicity at 10 µM is -1.64%.

For `CN(CCc1nccs1)C(=O)C1(C#N)CCCCC1`, the cytotoxicity at 10 µM is 2.91%.

For `COc1ccc(C)cc1NC(=O)Cn1nc(C)c(C#N)c1N`, the cytotoxicity at 10 µM is -22.9%. The result for `CC(NC(=O)Nc1nccs1)c1ccc(S(C)(=O)=O)cc1` (stereo unspecified) reads 7.04%. The result for `CCOC1CCCN(C(=O)c2ccccc2NCc2cccnc2)C1` (stereo unspecified) reads 0.595%. The result for `N#Cc1cccc(OCCN2CCNC(=O)C2c2cccs2)c1` (stereo unspecified) reads 6.76%; that for `Clc1ccc(Cc2nc(CNCCn3cccn3)cs2)cc1`, -1.86%. For the compound `Cc1cc2n(n1)CC(CNC1CCN(Cc3ccccc3C)CC1)CN2` (stereo unspecified), the cytotoxicity at 10 µM came to 3.69%.

Consider `NC(=O)CN1CCCN(C(=O)c2ccn(-c3cccc(F)c3)n2)CC1`, for which the cytotoxicity at 10 µM worked out at 14.3%. The result for `O=C(Cc1ccccc1F)N1CCN(C(=O)c2ccoc2)CC1` reads 1.16%. On to `CCCN(CC(=O)NC)C(=O)c1ccc(-c2ccsc2)nc1C`, for which the cytotoxicity at 10 µM was -14.3%. The result for `N#CC1(C(=O)Nc2ccc(OC(F)F)cc2)CCCC1` reads -11.1%. The result for `COc1cc(N2CCC3(CC2)CNC(=O)CO3)ncn1` reads 2.57%. The result for `Cn1cc(C(=O)N2CCO[C@@H]3CN(C4CCC4)C[C@@H]3C2)cn1` reads 8.55%; that for `c1csc(CNCC2COCc3c(-c4ccsc4)nnn3C2)n1` (stereo unspecified), -113%; that for `CC(C)C(=O)N1CCOC2(COCCN(c3ncccn3)C2)C1` (stereo unspecified), -114%. `COC[C@@]12CC[C@@H](N3CCOCC3)C[C@H]1CCN(c1ccc(Cl)cn1)C2`: the cytotoxicity at 10 µM was -5.14%. The figure for `CCNc1ccnc(N2Cc3cnc(CC(C)C)nc3C2)n1` is 10.4%; for `CCSc1ccc(C(=O)N2CCC3(CC2)[C@H](O)C[C@@H]3O)s1` it is 1.34%; for `CC(C)CC(O)C1CCN(C(=O)c2coc(CN3CCOCC3)c2)CC1` (stereo unspecified) it is -7.27%. For the compound `NC(=O)COc1ccc(CN2CC[C@@]3(O)CCCC[C@H]3C2)cc1Cl`, the cytotoxicity at 10 µM is -6.87%. The figure for `c1cc2c(cc1Cn1cc(C3CCCNC3)nn1)CCCO2` (stereo unspecified) is -5.24%; for `Cc1cc(NCCc2c(C)n[nH]c2C)nc(-c2cccnc2)n1` it is -0.355%; for `COc1ccc(CNC2CCCc3nc(N(C)C)ncc32)c(OC)c1` (stereo unspecified) it is 1.42%. The result for `Cc1cc(NCCc2nnc(N)s2)nc(-c2cccnc2)n1` reads -5.44%; that for `CCOCCn1c(=O)[nH]c2cc(C(=O)N(C)Cc3cc(C)[nH]n3)ccc21`, -0.673%; that for `Cc1cncc(C(=O)N2CCCC(C(=O)CCc3ccccc3)C2)c1` (stereo unspecified), -10.1%. The figure for `COc1ccc(C(=O)N2CC[C@H](CO)[C@H](O)C2)c(C)c1` is -11.5%. With `CCCS(=O)(=O)NCC1CCOc2ccccc2C1` (stereo unspecified), the cytotoxicity at 10 µM is -6.92%.

As to `COc1ccc(Cl)cc1C(=O)N1CCOC2(CNCCOC2)C1` (stereo unspecified), the cytotoxicity at 10 µM is -9.73%. The figure for `CN(C)[C@H]1CCCCN(C(=O)CCc2csc(N)n2)C1` is -7.59%; for `Cc1cccc(CN2CCN(Cc3ccccc3)CC(O)C2)n1` (stereo unspecified) it is -8.42%; for `Cc1cnn(C2CCCN(C(=O)CCc3c(C)noc3C)C2)c1` (stereo unspecified) it is -17.2%. The result for `CCS(=O)(=O)CCN1CCCC1c1noc(C)n1` (stereo unspecified) reads -10.4%; that for `CN1CCOC(CNCc2coc(-c3ccccc3Cl)n2)C1` (stereo unspecified), -14.1%. Take `O=C(NCc1cc[nH]n1)NCC(O)c1ccc(F)cc1` (stereo unspecified): the cytotoxicity at 10 µM is -12%. The result for `CN(C)c1cc(CNC(=O)c2ccc(Br)cc2F)ccn1` reads -26%; that for `Cc1nc(C)n(CC2CN(Cc3noc(C4CC4)n3)CCO2)n1` (stereo unspecified), -8.15%. The figure for `CCn1nc2c(cc1=O)CN(CCCN1CCCC1=O)CC2` is -13.9%; for `CN(Cc1nnc2n1CCC2)C(=O)c1ccc2c(c1)OCO2` it is -18.2%. The figure for `Cc1cc(C)n(CCC(=O)N2CCCC(c3cc(C(N)=O)[nH]n3)C2)n1` (stereo unspecified) is -29.3%. Regarding `Cc1occc1CNC(=O)NCCN(C)C1CCCC1`, the cytotoxicity at 10 µM was -19.5%. The result for `CC(C(N)=O)S(=O)(=O)Cc1cc(Cl)c2c(c1)OCO2` (stereo unspecified) reads -14.2%; that for `COc1cc(C)nc(N2CCN(C(=O)c3ccc(Cl)o3)CC2)n1`, -3.22%. The result for `CN(Cc1cn2ccccc2n1)C1CCCN(c2cccnn2)C1` (stereo unspecified) reads -9.78%; that for `CN(C)c1ccc(C(=O)N2CCN(Cc3cscn3)CC2)cc1F`, -11.7%. The result for `COc1ccc(CN2CCCn3nnc(COCC4CC4)c3C2)cc1` reads -110%; that for `CCOC1COC2(CCN(c3cccc(C)n3)CC2)C1` (stereo unspecified), -2.16%; that for `Cc1oncc1C(=O)N1CC[C@H]2[C@H](C[C@@H](CN3CCCC3)N2C)C1`, 0.286%. Take `CN1CCO[C@@H]2CN(C(=O)NCc3ccccc3)CC[C@@H]2C1`: the cytotoxicity at 10 µM was -104%. Take `OCCN1CCC(F)(F)C2(CCN(c3cnccn3)C2)C1` (stereo unspecified): the cytotoxicity at 10 µM came out at 8.24%.
